To fix the notation:
B1: tRNA (parent)
chain: GUUCCGUUGGCGUAAUGGUAACGCGUCUCCCUCCUAAGGAGAAGACUGCGGGUUCGAGUCCCGUACGGAACG

Variants at the floor of the assay were thinned out. Some results are limits rather than exact numbers.

In the data set the parent is B1. The data set can be described thus: yeast fitness relative to wild type (ratio to wild type); higher = fitter; tRNA-Arg(CCU), competitive growth, 37 C, YPD. An outline of the steps: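 The tRNA-Arg(CCU) gene variants were made by chemical synthesis with a 3% per-site mutation rate at 69 sites and inserted at the native genomic locus of Saccharomyces cerevisiae. After pooling, the strains were competed in YPD at 37°C for 24 hours in six parallel replicates. Gene amplicons from the start population and each end population were read by 100-nucleotide paired-end sequencing, and Darwinian fitness relative to wild type was taken from genotype frequency changes. Genotypes needed ≥ 100 starting reads, and estimates < 0.5 were set to 0.5.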
For the variant GUUCCGUCGGCGUUAUGGUAACGCGUCUCCCUCCUAAGGAGAAGACUGAGGGUUCGAGUCCCGUACGGAACG [U8C A14U C49A], the yeast fitness is at most 0.5.
In the case of GUUCCGUCGGCGUAAUGGUAUCGCGUGUUCCCCCUAAGGAGAAGACUGCGGGUUCGAGUCCCGUACGGAACG [U8C A21U C27G C29U U32C], the yeast fitness is at most 0.5.
On to GUUCCGUCGGCGUAUUGGUAACGCAUCUCCCUCGUAAGGAGAAGACUGCGGGUACGAGUCCCGUUCGGAACG [U8C A15U G25A C34G U54A A65U], for which the yeast fitness is 0.541.
The value for GUUCCGUCGGCGUAAUGGUAGCGCGUCUCCCUCCUAAGGAGAAGACUGCGGGUUCGAGUCCCGUACGGAACG [U8C A21G] was 1.03; that for GUUCCGUCGGCGUAUUGGUAACGCGUCUCCCUGCUAAGGAGAAGACUGCGGGUUCGAGUCCGGUACGGAACG [U8C A15U C33G C62G] was at most 0.5.
With GUUCCGUCGGCGUAAUGGUGACGCGUUUCUCUCCUAAGGAGGAGACUGCGGGUUCGAGUACCGUACGGAACG [U8C A20G C27U C30U A42G C60A], the yeast fitness was 0.711.
Next, GUUCCGUCGGCGUAAUGGUGACGCGUCUCCCUCCUAAGGAGAAGACUGCGGGUUCGAGUCCCGUAAGGAACG [U8C A20G C66A]: at most 0.5.
As to GUUCCGUCGGCGUAGUGGUAACGCAUCUCCCUCCUAAGGAGAAGACUGUGGGUUCGAGUCCCGUUCGGAACG [U8C A15G G25A C49U A65U], the yeast fitness was at most 0.5.
The value for GUUCCGUCGGCGUACUGGUAACGCGUCUCCCUCUUAGGGUGAAGACUGCGGGUUCGAGUCCCGUACGGAACG [U8C A15C C34U A37G A40U] was at most 0.5.
In the case of GUUCCGUCGGCGUAUUGGUAAGGCGUCUCCUUCCUAAGGAGAAGACUGCGGGUUCGCGUCCCGAACGAAACG [U8C A15U C22G C31U A57C U64A G68A], the yeast fitness was at most 0.5.
In the case of GUUCCGUCGGCGUAUUGGUAACGCAUCUCCCUCGUAAGGAGAAGACUGCGGGUACGAGUCCCGUACGGAACG [U8C A15U G25A C34G U54A], the yeast fitness is at most 0.5.
The value for GUUCCGUCGGCGUUAUGGUAACGCGUCUCACUCCUAAGGAGAAGACUGCGGGUUCGAGUCCCGUACGGAACG [U8C A14U C30A] was at most 0.5; that for GUUCCGUCGGCGUUAUGGUAACGCGUCUCCCUCGUAAGGAGAAGAAUGCGGGUUCGAGUCCUGUACGGCACG [U8C A14U C34G C46A C62U A69C] was at most 0.5; that for GUUCCGUCGGCGUAAUGGUCACGCGUCUCCCUCCUAAAGAGAAGACUGCGGGAUCGAGUCCCGUACGGAACG [U8C A20C G38A U53A] was at most 0.5.
GUUCCGUCGGCGUAGUGGUAACGCGUCUCCCUCCUAACGAGAAGACUGCGGGUUCGAGUCCCGAACGACACG [U8C A15G G38C U64A G68A A69C]: the yeast fitness is at most 0.5.
GUUCCGUCGGCGUAAUGGUACCGCGUCUCUCUCCUAAGGAGAAGACUGCGGAUUCGAGUCCCGUACGGAACG [U8C A21C C30U G52A]: the yeast fitness was at most 0.5.
The value for GUUCCGUCGGCGUAAUGGUCACGCGUCUCCCUCCUAAGGAGAAGACUGCGGGUUCAAGUCUCGUACGGAACG [U8C A20C G56A C61U] was 0.532.
The value for GUUCCGUCGGCGUAAUGGUUACGCGUCACCCUCCUAAGGAGAAGACUGCGGGUUCGAGUCCUGUACUGAACG [U8C A20U U28A C62U G67U] was at most 0.5.
Next, GUUCCGUCGGCGUACUGGUAACGCGUCUCCCUCCUAAGGAGAAGACUGCGGGUUCGAGUCCCAUACGGAACG [U8C A15C G63A]: at most 0.5.
For the variant GUUCCGUCGGCGUACUGGUAACGCGUCUCCCUCCUAAGGAGAAGCCUGCGGGUUCGAGUCCGGUACGGAACG [U8C A15C A45C C62G], the yeast fitness stood at 0.535.
GUUCCGUCGGCGUAGUGGUAACGCGUCUCCCUCCUAAGGAGAAGACUGCGGGUUCGAGUCUCGUACGGAACG [U8C A15G C61U]: the yeast fitness is 0.628.
The value for GUUCCGUCGGCGUACUGGUUACGCGUCUCCCUCCUAAGGAGAAGACUGCGGGUUCGAGUCCCGUACGGAACG [U8C A15C A20U] was 0.544; that for GUUCCGUCGGCGUAAUGGUUACGCGUCUCCCUCCUAAGGAGAAGACUGCGGGUUCGAGUCCCGUACGGAACG [U8C A20U] was 0.92; that for GUUCCGUCGGCGUAAUGGUCACGCGUCUCCCUCCUAAGGAGAAGACUGCGGGUUCGAGUCCCGUACGGAACG [U8C A20C] was 0.985.
As to GUUCCGUCGGCGUAAUGGUGACGCGUCUCCCUCCUAAGGAGAAGACUGCGGGUUCGAGUCCCGUACGGAACG [U8C A20G], the yeast fitness worked out at 0.941.
The value for GUUCCGUCGGCGUAUUGGUAACGCGUCUCCCUCCUAAGGAGAAGACUGCGGGUUCGAGUCCCGUACGGAACG [U8C A15U] was 0.849.
Next, GUUCCGUCGGCGUAGUGGUAACGCGUCUCCCUCCUAAGGAGAAGACUGCAGGUUCGAGUCCCGUACGGAACG [U8C A15G G50A]: 0.674; GUUCCGUCGGCGUAAUGGUAGCGCGUCUCCCUCCUAAGGAGAAGAUUGCGGGUUCGAGUCCUGUACGGAACG [U8C A21G C46U C62U]: 0.699.
Regarding GUUCCGUCGGCGUACUGGUAACGCGUCUCCCACCUAAGGAGAAGACUGCGGGUUCGAGUCCCGUACGGACCG [U8C A15C U32A A70C], the yeast fitness was at most 0.5.
Next, GUUCCGUCGGCGUAAUGGUUACGCGUCUCGCUCCUAGGGAGAAAACUGCGGGUUCGAGUCCCGUACGGAACG [U8C A20U C30G A37G G44A]: at most 0.5.
For GUUCCGUCGGCGUAAUGGUCCCGCGUCUCCCUCCUUAGGAGAAGCCUGCGGGUUCGAGUCCCGUACGGAACG [U8C A20C A21C A36U A45C], the yeast fitness was at most 0.5.
As to GUUCCGUCGGCGUAAUGGUAUCGUGUCUCCCACCUAAGGAGAAGACUGCGGGUUGGAGUCCCGUACGGAACG [U8C A21U C24U U32A C55G], the yeast fitness is at most 0.5.
For the variant GUUCCGUCGGCGUAAUGGUAUCGCGUUUCCCUCCUAACGAGAAGACUGCGGGUUCGAGUCGCGUACGGAACG [U8C A21U C27U G38C C61G], the yeast fitness came out at 0.553.
The value for GUUCCGUCGGCGUAAUGGUCAAGUGUCUCCCUCCUAAGGAGAAGACUGCGGGUUCGAGUCCCGUACGGAACG [U8C A20C C22A C24U] was at most 0.5.
The value for GUUCCGUCGGCGUAAUGGUAGCGCGUCUCCCUUCUGAGGAGAUGACUGCGGGUUCGAGUCCCGUUCGGAGCG [U8C A21G C33U A36G A43U A65U A70G] was at most 0.5.
The value for GUUCCGUCGGCGUAAUGGUAUCGCGUCUCCCUCCUAAGGAGAAGACUGCGGGUUCGAGUCCCGUACGGUACG [U8C A21U A69U] was 0.527.
For GUUCCGUCGGCGUAUAGGUAACGCGACUCCCUCCUAAGGAGAAGACUGCGGGUUCGAGUCCCGUACGGAACG [U8C A15U U16A U26A], the yeast fitness is at most 0.5.
For GUUCCGUCGGCGUAAUGGUUUCGCGGCUCCAUCCUAAGGAGAAGUCUGCGGGUUCGAGUCCCGUACGGAACG [U8C A20U A21U U26G C31A A45U], the yeast fitness turned out to be 0.54.

(Values after the RNAGym collection of RNA variant scans (doi:10.1126/science.aae0568).)
